Among the data in ChEMBL document CHEMBL1629439, “High-throughput identification of antibacterials against methicillin-resistant Staphylococcus aureus (MRSA) and the transglycosylase” (Bioorg Med Chem, 2010) are MIC, inhibition and IC90 values, retold here.

Test [1] concerns Staphylococcus aureus. Briefly: Antimicrobial activity against oxacillin- and methicillin-resistant Staphylococcus aureus isolate Sa-OXA-R2 after 18 to 24 hrs by alamar blue assay. It counts as functional. The essentials:
(§1)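 Broth microdilution per NCCLS standard, Mueller-Hinton broth, 8-point twofold dilutions; exponentially growing cells at 5 10^5 cells/ml with compound, 18–24 h at 37 C; 20% Alamar blue added, fluorescence read; MIC90 taken as lowest concentration preventing at least 90% growth.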
In general terms: Resazurin is reduced to fluorescent resorufin, in cell work by metabolically active cells.

In a further test the test system is Bacillus subtilis. Briefly: Antimicrobial activity against Bacillus subtilis ATCC 23857 after 18 to 24 hrs by alamar blue assay. In kind it is functional. The essentials: (§2)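 Broth microdilution per NCCLS in Mueller-Hinton broth, 8-point twofold dilutions, 384-well format. Exponential-phase cells at 5 × 10^5 cells/ml incubated with compound 18–24 h at 37 °C, then 20% Alamar blue added and fluorescence read. MIC90 taken as the lowest concentration preventing at least 90% bacterial growth.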

The test system of another test is Escherichia coli. Briefly: Antimicrobial activity against Escherichia coli ATCC […] after 18 to 24 hrs by alamar blue assay. It counts as functional. In outline:
as §2

For a further test, the system named is Pseudomonas aeruginosa. Briefly: Antimicrobial activity against Pseudomonas aeruginosa ATCC 25619 after 18 to 24 hrs by alamar blue assay. In kind it is functional. The essentials: as §2
The next test deals with Acinetobacter baumannii. Briefly: Antimicrobial activity against Acinetobacter baumannii ATCC 49139 after 18 to 24 hrs by alamar blue assay. In kind it is functional. In outline: as §2
Test [2] concerns Stenotrophomonas maltophilia. Briefly: Antimicrobial activity against Stenotrophomonas maltophilia ATCC 13637 after 18 to 24 hrs by alamar blue assay. In kind it is functional. In outline:
as §2

The test system of the next test is Serratia marcescens. Briefly: Antimicrobial activity against Serratia marcescens ATCC 14756 after 18 to 24 hrs by alamar blue assay. In kind it is functional. In outline:
as §2

The subject of test [3] is Mycolicibacterium smegmatis. Briefly: Antimicrobial activity against Mycobacterium smegmatis BCRC 11565 after 18 to 24 hrs by alamar blue assay. It counts as functional. In outline:
as §2

A short description of test [4]: Inhibition of transglycosylase assessed as inhibition of NBD- labelled lipid II polymerization at 100 uM. The essentials: (§3)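 100 µM NBD-labelled lipid II incubated 30 min with full-length PBP (EC, SA or Mtb) and 10 ng/µl N-acetylmuramidase in 50 mM Tris-HCl pH 8.0, 10 mM MgCl2, 0.1% Triton X-100, 10% DMSO, 15% MeOH. Supernatant run on anion-exchange HPLC with 20 mM–0.5 M ammonium acetate gradient. Inhibition calculated from substrate peak-area percentage. IC50 determined. S. aureus strains share one SA enzyme.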

The subject of test [5] is Staphylococcus aureus. Briefly: Antimicrobial activity against methicillin-resistant Staphylococcus aureus isolate NTUH4722 after 18 to 24 hrs by alamar blue assay. It counts as functional. The essentials: as §1
Test [6] has as its system Staphylococcus aureus. Briefly: Antimicrobial activity against methicillin-resistant Staphylococcus aureus ATCC 33592 after 18 to 24 hrs by alamar blue assay. It counts as functional. In outline: as §1
Test [7] deals with Staphylococcus aureus. Briefly: Antimicrobial activity against Staphylococcus aureus ATCC 29213 after 18 to 24 hrs by alamar blue assay.
Test [8] is described as follows: Displacement of fluorescein-labeled moenomycin from transglycosylase at 100 uM after 30 mins by fluorescence anisotropy binding assay.
Test [9] is described as follows: Inhibition of transglycosylase assessed as inhibition of NBD- labelled lipid II polymerization. In outline: as §3
Test [10] deals with Staphylococcus aureus. Briefly: Antimicrobial activity against wild-type Staphylococcus aureus ATCC 29213 after 18 to 24 hrs by alamar blue assay.
[11] abbreviates: Escherichia coli, read-out: MIC.
The mark [12] stands for this setting: Pseudomonas aeruginosa, ATCC 25619, read-out: MIC.
[13] abbreviates: Acinetobacter baumannii, ATCC 49139, read-out: MIC.
Where [14] appears, read: Stenotrophomonas maltophilia, ATCC 13637, read-out: MIC.
[15] abbreviates: Serratia marcescens, ATCC 14756, read-out: MIC.
Setting [16] is: Mycolicibacterium smegmatis, BCRC 11565, read-out: MIC.
Setting [17] is: Staphylococcus aureus, ATCC 33592, read-out: MIC.

In brackets after ≈: the same amount, converted by molar mass.

The term MIC denotes the smallest concentration in the dilution series that meets the test's criterion for growth inhibition. What is called inhibition is the share of the control response that was lost under treatment. Regarding `O=C(Nc1ccc(Cl)c(Cl)c1)c1cc(Cl)ccc1NS(=O)(=O)c1ccc(Cl)cc1`, the minimal inhibitory concentration (MIC) is 0.25 µg/mL (≈ 0.51 µM) against Staphylococcus aureus [1]; less than 0.03 µg/mL with Bacillus subtilis; more than 256 µg/mL in the test with Escherichia coli (setting [11]); more than 256 µg/mL in the test with Pseudomonas aeruginosa (setting [12]); more than 256 µg/mL with Acinetobacter baumannii (setting [13]); more than 256 µg/mL in test [2] (setting [14]). Moreover, the minimal inhibitory concentration (MIC) in the test with Serratia marcescens (setting [15]) was more than 256 µg/mL; in test [3] (setting [16]), more than 64 µg/mL; against Staphylococcus aureus [5] it was 0.25 µg/mL (≈ 0.51 µM); in the test on Staphylococcus aureus [6] (setting [17]) it was 0.25 µg/mL (≈ 0.51 µM); in the test with Staphylococcus aureus [7], 0.25 µg/mL (≈ 0.51 µM). Besides, the inhibition in test [4] worked out at 0%; in test [8], 98%.
`O=C(Nc1ccc(Cl)c(Cl)c1)c1ccc([N+](=O)[O-])o1`: the minimum inhibitory concentration (MIC) in the test on Staphylococcus aureus [1] is more than 4 µg/mL; in the test on Bacillus subtilis it was 0.06 µg/mL (≈ 0.199 µM); in the test with Escherichia coli (setting [11]) it was 256 µg/mL (≈ 850 µM); in the test on Pseudomonas aeruginosa (setting [12]), 128 µg/mL (≈ 425 µM); in the test on Acinetobacter baumannii (setting [13]), 12 µg/mL (≈ 39.9 µM); in test [2] (setting [14]), 32 µg/mL (≈ 106 µM). For the same compound, the MIC came to 32 µg/mL (≈ 106 µM) with Serratia marcescens (setting [15]); 0.5 µg/mL (≈ 1.66 µM) in [3] (setting [16]); 4 µg/mL (≈ 13.3 µM) in the test on Staphylococcus aureus [5]; 2 µg/mL (≈ 6.64 µM) in the test on Staphylococcus aureus [6] (setting [17]); 2 µg/mL (≈ 6.64 µM) with Staphylococcus aureus [7]. The inhibition in test [4] was 0%; in test [8] it was 96%.
Take `Cc1c(CCC(=O)O)c(=O)oc2c(C)c3occ(-c4ccc(Cl)cc4)c3cc12`: the minimum inhibitory concentration (MIC) against Staphylococcus aureus [1] was 2.5 µg/mL (≈ 6.3 µM); against Bacillus subtilis, more than 64 µg/mL; in the test on Escherichia coli (setting [11]), more than 256 µg/mL; in the test with Pseudomonas aeruginosa (setting [12]), more than 256 µg/mL; in the test on Acinetobacter baumannii (setting [13]), more than 256 µg/mL; in [2] (setting [14]) it was more than 256 µg/mL. In addition, the MIC in the test on Serratia marcescens (setting [15]) was more than 256 µg/mL; in [3] (setting [16]), 1 µg/mL (≈ 2.52 µM); against Staphylococcus aureus [5] it was 2.5 µg/mL (≈ 6.3 µM); with Staphylococcus aureus [6] (setting [17]), 1.25 µg/mL (≈ 3.15 µM); against Staphylococcus aureus [7], 2.5 µg/mL (≈ 6.3 µM). Besides, the inhibition in test [4] was 0%; in test [8] it was 97%.
In general, IC90 refers to the concentration at which the effect reaches the 90% level. In the case of `O=C(Nc1cc(Cl)ccc1Oc1ccccc1)c1cc(Br)cc(Br)c1O`, the minimal inhibitory concentration (MIC) was 0.5 µg/mL (≈ 1 µM) against Staphylococcus aureus [1]; less than 0.03 µg/mL against Bacillus subtilis; 8 µg/mL (≈ 16.1 µM) in the test on Escherichia coli (setting [11]); 16 µg/mL (≈ 32.2 µM) in the test on Pseudomonas aeruginosa (setting [12]); 16 µg/mL (≈ 32.2 µM) in the test on Acinetobacter baumannii (setting [13]); 16 µg/mL (≈ 32.2 µM) in test [2] (setting [14]). Besides, the minimum inhibitory concentration (MIC) is 16 µg/mL (≈ 32.2 µM) with Serratia marcescens (setting [15]); 0.5 µg/mL (≈ 1 µM) in test [3] (setting [16]); 0.5 µg/mL (≈ 1 µM) in the test with Staphylococcus aureus [5]; 0.25 µg/mL (≈ 0.502 µM) in the test with Staphylococcus aureus [6] (setting [17]); 0.5 µg/mL (≈ 1 µM) in the test with Staphylococcus aureus [7]. Also, the values for the inhibition in [4] and in test [8] were 100% and 97%, respectively. The IC90 in [9] stood at 50 µM.
With `O=C(Nc1cccc2cccnc12)c1ccc([N+](=O)[O-])o1`, the minimum inhibitory concentration (MIC) was found to be 2 µg/mL (≈ 7.06 µM) against Staphylococcus aureus [1]; 0.06 µg/mL (≈ 0.212 µM) in the test on Bacillus subtilis; 256 µg/mL (≈ 904 µM) with Escherichia coli (setting [11]); 128 µg/mL (≈ 452 µM) with Pseudomonas aeruginosa (setting [12]); 12 µg/mL (≈ 42.4 µM) in the test on Acinetobacter baumannii (setting [13]); 32 µg/mL (≈ 113 µM) in test [2] (setting [14]). In addition, the MIC with Serratia marcescens (setting [15]) amounted to 32 µg/mL (≈ 113 µM); in test [3] (setting [16]), 0.5 µg/mL (≈ 1.77 µM); in the test with Staphylococcus aureus [5], 2 µg/mL (≈ 7.06 µM); with Staphylococcus aureus [6] (setting [17]), 2 µg/mL (≈ 7.06 µM); in the test on Staphylococcus aureus [7] it was 2 µg/mL (≈ 7.06 µM). Moreover, the figures for the inhibition in test [4] and in [8] were 0% and 90%, respectively.
For the compound `O=C(Nc1ccc(Cl)c(C(=O)c2ccc(Cl)cc2)c1)c1cc(Cl)ccc1O`, the MIC was less than 0.03 µg/mL in the test with Bacillus subtilis; 8 µg/mL (≈ 19 µM) in the test on Escherichia coli; 8 µg/mL (≈ 19 µM) in the test with Escherichia coli (setting [11]); 16 µg/mL (≈ 38 µM) against Pseudomonas aeruginosa; 16 µg/mL (≈ 38 µM) in the test on Pseudomonas aeruginosa (setting [12]); 16 µg/mL (≈ 38 µM) in the test with Acinetobacter baumannii. In addition, the MIC in the test with Acinetobacter baumannii (setting [13]) came out at 16 µg/mL (≈ 38 µM); in test [2] it was 16 µg/mL (≈ 38 µM); in test [2] (setting [14]), 16 µg/mL (≈ 38 µM); against Serratia marcescens it was 16 µg/mL (≈ 38 µM); with Serratia marcescens (setting [15]) it was 16 µg/mL (≈ 38 µM); in [3] it was 0.5 µg/mL (≈ 1.19 µM). Also, the minimal inhibitory concentration (MIC) in test [3] (setting [16]) was 0.5 µg/mL (≈ 1.19 µM); against Staphylococcus aureus [6], 4 µg/mL (≈ 9.51 µM); in the test with Staphylococcus aureus [6] (setting [17]), 4 µg/mL (≈ 9.51 µM); in the test on Staphylococcus aureus [7] it was 4 µg/mL (≈ 9.51 µM); against Staphylococcus aureus [10], more than 4 µg/mL. In test [9], the IC90 was 100 µM.
`Cc1ccc(Nc2nc3nonc3nc2Nc2cccc(C(F)(F)F)c2)cc1Cl`: the inhibition came out at 0% in test [4] and 90% in [8].
The matching figures for `Cc1ccc(OC(=O)c2cc(-c3ccc(C)c(C)c3)on2)c(C)c1`: 0% and 95%.
`C(=C\c1nc([P+](c2ccccc2)(c2ccccc2)c2ccccc2)c(N2CCCCCC2)o1)/c1ccccc1`: the inhibition worked out at 0% in test [4] and 97% in test [8].
